In series [1] the target is Human immunodeficiency virus type 1 integrase (Human immunodeficiency virus 1, UniProt Q7ZJM1). The series is described as follows: Inhibition of HIV1 integrase strand transfer activity.
The nature of series [2]: Clearance in Sprague-Dawley rat at 1 mg/kg, iv after 4 hrs. The series is classed as ADME, organism-based. The settings on record: in vivo. In a few lines: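 Male Sprague-Dawley rats given 1 mpk IV in PEG400/ethanol (90:10); blood sampled at 5 and 30 min and 1, 2 and 4 h post-dose; clearance from plasma profile.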
The nature of series [3]: Aqueous solubility of the compound. The format is physicochemical. An outline of the steps:
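Aqueous solubility measured at pH 2.3, 6.1, 7.3 and 8.5, in µg/mL.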

The IC50 is the point on the concentration scale where inhibition reaches its midpoint. A low value points to greater potency in that assay. A word on the clearance: it is a measure of how efficiently the substance is removed, as volume per time. A lower clearance goes with a low capacity for elimination. One may read the solubility as the dissolved amount per volume that the medium holds. Low readings indicate little dissolved substance, high ones much dissolved substance.

Chain of Human immunodeficiency virus type 1 integrase (Q7ZJM1 whole entry): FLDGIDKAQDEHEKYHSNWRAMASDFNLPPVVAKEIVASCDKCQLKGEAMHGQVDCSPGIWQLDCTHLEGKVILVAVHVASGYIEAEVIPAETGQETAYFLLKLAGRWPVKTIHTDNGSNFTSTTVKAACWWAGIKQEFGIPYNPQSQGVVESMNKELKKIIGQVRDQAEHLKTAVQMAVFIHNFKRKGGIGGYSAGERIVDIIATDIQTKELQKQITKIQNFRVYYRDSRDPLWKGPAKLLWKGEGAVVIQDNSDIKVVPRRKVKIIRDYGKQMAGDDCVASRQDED

With `CC1(C)OCCn2c1nc(C(=O)NCc1ccc(F)cc1S(C)(=O)=O)c(O)c2=O`, in series [1], inhibition was half-maximal at 6 nM (IC50). In series [2], this molecule returned a clearance of 6.9 mL/min/kg.
Regarding `CNC(=O)c1cc(F)ccc1CNC(=O)c1nc2n(c(=O)c1O)CCOC2(C)C`, the IC50 in series [1] was 11 nM. This molecule displayed a clearance in series [2] of 22 mL/min/kg.
Molecule `Cc1cc(F)ccc1CNC(=O)c1nc2n(c(=O)c1O)CCOC2(C)C` displayed an IC50 in series [1] of 2 nM.
The molecule `O=C(NCc1ccc(F)cc1)c1nc2n(c(=O)c1O)CCCC21CCCC1` yielded a solubility in series [3] not above 5 µg/mL. The IC50 in series [1] stood at 3 nM. In series [2], the clearance is 18 mL/min/kg.
`CC1(C)OCCn2c1nc(C(=O)NCc1ccc(F)cc1N1CCOCC1)c(O)c2=O`: inhibition in series [1] was half-maximal at 5 nM (IC50). The molecule further came in with a clearance in series [2] of 29 mL/min/kg.
Molecule `O=C(NCc1ccc(F)cc1S(=O)(=O)N1CCOCC1)c1nc2n(c(=O)c1O)CCCC21CCCC1` yielded a solubility in series [3] not above 5 µg/mL. This molecule also came in with a half-maximal inhibitory concentration (IC50) in series [1] of 11 nM.
In the case of `Cc1cc(CNC(=O)c2nc3n(c(=O)c2O)CCOC3(C)C)ccc1F`, the IC50 in series [1] was 3 nM. This molecule yielded a clearance in series [2] of 11 mL/min/kg.
In series [3], `Cc1cc(CNC(=O)c2nc3n(c(=O)c2O)CCCC32CCCC2)ccc1F` yielded a solubility not above 5 µg/mL. The molecule also had an IC50 in series [1] of 2 nM. For the same molecule, the clearance in series [2] came out at 17 mL/min/kg.

Source of the values: ChEMBL document CHEMBL4118197, “The discovery and preclinical evaluation of BMS-707035, a potent HIV-1 integrase strand transfer inhibitor” (Bioorg Med Chem Lett, 2018).
